sPLA2-III inh: human group III sPLA2 inhibitors, primary screen, biochemical, QFRET, BODIPY PC-A2 liposome substrate. Group 3 secretory phospholipase A2 (Homo sapiens), Q9NZ20. QFRET BODIPY PC-A2 liposome hydrolysis, fluorescence. inhibition, % at 12.2 µM. hit rate 0.56% among 370,000;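 active = inhibition above mean plus 3 SD of compounds lying within the high and low control bounds, cut at about 19% in these data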;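 note: 0% = median of test compound wells and 100% = no enzyme DMSO wells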
PLC-gamma1 inh: PLC-gamma1 enzyme inhibitors, primary screen, biochemical, fluorescence, purified enzyme | fluorogenic substrate | AID 720700, 2013 | 1-phosphatidylinositol 4,5-bisphosphate phosphodiesterase gamma-1 (Homo sapiens), P19174 | inhibition, % at 12.2 µM | hit rate 0.84% among 370,000; in the data active = inhibition above about 9.5%
TbMetRS inhib: T. brucei MetRS inhibitors, primary screen, biochemical, luminescence | hit rate 0.4% among 360,000 | purified T. brucei MetRS, ATP depletion, Kinase-Glo luminescence | inhibition, % at 11.9 µM | methionyl-tRNA synthetase (Trypanosoma brucei brucei);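 active = inhibition above a per-plate cutoff of the control wells' mean inhibition plus 3 SD, cut at about 5.5% in these data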;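 note: 0% = DMSO wells median and 100% = median of wells with control inhibitor compound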
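Material – parasite MetRS enzyme · Medium – HEPES-MgCl2-KCl buffer plus DTT, spermine, BSA, pyrophosphatase · Reagent – ATP, methionine and E. coli bulk tRNA substrates · Times – 15 min enzyme-compound preincubation, 2 h reaction, 10 min detection, 25 °C · Measured by – luminescence of leftover ATP · Evaluation – percent inhibition relative to median high and low control wells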
PLC-beta3 inh: human PLC-beta3 inhibitors, primary screen, biochemical, fluorescence. 1-phosphatidylinositol 4,5-bisphosphate phosphodiesterase beta-3 (Homo sapiens), Q01970. inhibition, % at 12.2 µM. Purified PLC-beta3, fluorogenic substrate. hit rate 0.18% among 370,000; in the data active = inhibition above about 11%;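 note: 0% = median of compound wells on plate and 100% = full blocker control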
sPLA2 confirm: human group III sPLA2 inhibitors, confirmation, biochemical, QFRET, triplicate; shares compounds with sPLA2-III inh; inhibition, % at 12.2 µM; hit rate 34% among 2,000; AID 743280, 2014; recombinant hGIII-sPLA2, BODIPY PC-A2 QFRET fluorescence;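 active = mean inhibition across triplicates above the hit cutoff set in the earlier primary screen, cut at about 19% in these data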;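 note: 0% = enzyme with DMSO and 100% = DMSO wells lacking enzyme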
535nm interf: 535nm fluorescence optical interference, confirmation, artefact control for HGIII-sPLA2 inhibitor project, biochemical, QFRET; shares compounds with sPLA2-III inh; BODIPY FL product fluorescence interference; inhibition, % at 12.2 µM; hit rate 8.5% among 2,000; AID 743282, 2014;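 active = average inhibition above the solvent-only control mean plus 3 SD, cut at about 6% in these data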;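 note: 0% = DMSO with substrate plus product and 100% = DMSO with substrate alone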
535nm interf DR: 535nm fluorescence optical interference, dose response, artefact control for HGIII-sPLA2 inhibitor project, biochemical, QFRET. IC50, µM. shares compounds with sPLA2-III inh. 240 tested, under 10 active. BODIPY FL product fluorescence interference, cell-free. AID 743455, 2014;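 active = IC50 at or below 10 µM; inactive = IC50 above 10 µM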
Active calls of the source: *; . = no result shown; ! = not active in a repeat. Most compounds without a hit are left out; they make up all but 1.9% or so of the library.

SMILES	sPLA2-III inh	PLC-gamma1 inh	TbMetRS inhib	PLC-beta3 inh	sPLA2 confirm	535nm interf	others
O=C1NC(=S)NC1=Cc1ccccc1O	21.8*	-98.6	-0.1	-145.6	8.4	0.6
CCOc1ccc(C2OCCC(C)O2)cc1OC (stereo not given)	19.9*	-0.7	-0.4	-2.7	2.1	-5.8
Cc1ccc(C)c(NC(=O)c2ccc(CS(=O)(=O)Cc3ccccc3C)o2)c1	-13.5	1.6	.	-1.1	.	.
CCN1C(=O)CSC1=NC12CC3CC(CC(C3)C1)C2	8.4	1.9	-0.4	-0.7	.	.
CCCn1c(O)c(N=NC(=O)c2ccco2)c2ccccc21	20.9*	1.5	-0.1	2.4	-1.5	-5.7
COc1cccc(Cn2cc(COC(=O)N3CCCC3)nn2)c1	11.8	1.7	.	-3.9	.	.
CCOC(=O)N1CCN(S(=O)(=O)c2ccc(F)c(C(=O)Nc3ccc(C(C)C)cc3)c2)CC1	20.3*	0.3	0.3	-3.8	-18.8	-17.0
COC(=O)[C@H](Cc1ccccc1)N1Cc2ccccc2Oc2cc(Br)ccc2S1(=O)=O	-2.4	6.4	.	-0.2	.	.
CCOC(=O)N1CCN(S(=O)(=O)c2ccc(C(=O)NNc3nc4c(C)cccc4s3)cc2)CC1	33.4*	-69.7	0.1	-87.6	39.4*	-0.8	535nm interf DR=>122
Cc1c(NC(=S)N/N=C\c2ccccc2O)c(=O)n(-c2ccccc2)n1C	34.0*	-90.2	-0.8	-98.2	10.6	-2.2
Cc1ccc2c(c1)c1c3n2CCNC3CCC1 (stereo not given)	26.7*	-61.1	-0.5	-91.8	32.4*	-4.0	535nm interf DR=>122
O=C1CN(C(=O)/C=C/c2ccc(Cl)cc2Cl)CCN1	0.6	3.1	1.1	-3.8	.	.
C(=N\Nc1nc2ccccc2[nH]1)/c1ccccc1	-1.3	-9.9	3.3	-22.0	.	.
O=C(NNC(=S)Nc1ccccc1Cl)c1ccccc1Cl	25.6*	-2.1	0.1	-7.4	34.6*	4.7	535nm interf DR=>122
COC(=O)C[C@@H]1CC[C@H]2[C@H](COc3ccc(NC(=O)c4cccc(C(F)(F)F)c4)cc3C(=O)N2C)O1	-13.3	-0.8	.	-3.2	.	.
CCCCSc1nc2c(c(=O)[nH]1)CCC2	19.7*	1.5	0.2	1.0	-0.3	-2.6
CN(C)c1ccc(NC(=O)/C=C/c2c(Cl)cccc2Cl)cc1	30.6*	2.4	-0.3	-0.4	18.5	8.4*
NC(=O)c1cc([N+](=O)[O-])ccc1NCc1cnccn1	20.4*	7.3	-0.3	7.2	-6.5	-3.9
COc1ccc(/C=N/Nc2nnc(Cc3ccccc3)c(=O)[nH]2)cc1	2.8	-0.1	-0.5	-5.7	.	.
COc1cccc(/C=N/N=C(\N)c2nonc2N)c1O	19.8*	-3.0	-0.4	1.2	5.8	-3.3
CCc1cnc(Nc2nc(C(N)Cc3ccc(Cl)cc3)cs2)nc1 (stereo not given)	9.0	4.9	-0.3	3.1	.	.
Cc1cccc2sc(NNC(=O)c3ccc(S(=O)(=O)N4CCCC(C)C4)cc3)nc12 (stereo not given)	33.7*	-203.4	0.2	-242.7	38.5*	0.6	535nm interf DR=>122
O=C(Nc1ccc(N2CCOCC2)nc1)c1cccs1	2.6	0.0	-0.7	-1.3	.	.
CC1CCN(CCCCOc2ccc(Br)cc2)CC1	20.4*	8.6	-0.5	-1.2	3.9	-13.6
COP(=O)(O)[C@@H](CC(C)C)NC(=O)OCc1ccccc1	3.7	0.2	.	-0.9	.	.
SMILES	sPLA2-III inh	PLC-gamma1 inh	TbMetRS inhib	PLC-beta3 inh	sPLA2 confirm	535nm interf	others
CCCCCCN1CCN(C2CN(Cc3cn(Cc4ccc(C(F)(F)F)cc4)nn3)S(=O)(=O)C2)CC1 (stereo not given)	-18.8	2.8	.	5.9	.	.
C=CCN1C(=O)/C(=C2/Sc3ccc(OC)cc3N2C)SC1=Nc1ccccc1	94.3*	4.8	-0.2	-4.1	3.9	-4.5
CCC(C)(C)C1CCc2[nH]nc(C(=O)O)c2C1 (stereo not given)	7.0	1.6	0.4	1.6	.	.
CC1(C)CN(c2ccc(N3CC(C)(C)C3=O)cc2)C1=O	2.0	3.6	-0.8	-3.6	.	.
COc1cccc(-c2n[nH]c(=S)n2Cc2ccco2)c1	22.6*	0.6	-0.2	-10.2	25.0*	0.5
NNC(=S)NCc1ccc2c(c1)OCO2	20.0*	-27.2	-0.6	-37.5	10.0	-5.9
COc1ccc(C(=O)N2CCCCC2c2cc(C(=O)Nc3ccc(OC)cc3C)no2)cc1 (stereo not given)	-13.5	0.7	-0.3	0.3	.	.
Cn1nccc1C(=O)N1CCc2ccccc21	86.9*	9.0	0.4	5.9	-0.6	-0.8
COC(=O)[C@]12C[C@H](CC(=O)N3CCOCC3)C(=O)N(Cc3ccco3)C1=C[C@H](COCc1ccccc1)O[C@@H]2C	-0.7	-1.1	.	1.3	.	.
COc1cc(C2C(C#N)=C(N)Oc3cc(O)ccc32)cc(OC)c1OC (stereo not given)	3.1	-13.0	-0.1	-14.4	.	.
CCCCCC[C@H](CN(CCCC)S(C)(=O)=O)c1ccccc1	-3.6	0.0	.	2.9	.	.
CC(OC(=O)c1ccc2c(c1)OCO2)C(=O)NC1CCCCC1C (stereo not given)	1.3	0.1	0.0	3.0	.	.
C/C(=N/NC(=O)c1ccoc1C)c1cccs1	-2.6	-3.0	.	-80.9	.	.
Oc1c(C=C2N=c3ccccc3=N2)sc(=S)n1C1CCCCC1	20.0*!	-1.0	0.4	-3.6	-5.0	-1.4
CCc1cnc(Nc2nc(C(N)c3ccccc3Cl)cs2)nc1 (stereo not given)	26.5*	8.6	0.0	-1.7	2.8	-7.1
O=C(c1cc(-c2ccccc2)on1)N1CCC(Oc2cccnc2)CC1	-10.2	-1.3	.	1.5	.	.
CCCc1n[nH]c(=S)n1Cc1ccco1	21.7*	2.5	-0.3	-8.5	10.7	-3.5
CCC(Sc1nc2ccccc2s1)C(=O)Nc1nnc(C)s1 (stereo not given)	19.3*	-1.9	0.8	-3.8	12.6	-7.1
Fc1ccc(NC(=S)NN2CCOCC2)cc1Cl	24.7*	1.9	0.5	1.4	1.4	-0.1
NNC(=O)c1nc[nH]c1C(=O)Nc1ccccc1	27.2*	-1.6	-0.8	-7.7	7.3	-3.0
O=c1c2cc([N+](=O)[O-])cc([N+](=O)[O-])c2[nH]n1-c1ccccc1	20.9*	5.2	-0.2	-5.6	26.8*	5.0
COC(=O)[C@]12C[C@H](CC(=O)NCc3ccccc3)C(=O)N(Cc3ccco3)C1=C[C@H](COCc1ccccc1)O[C@@H]2C	-11.4	7.7	.	1.4	.	.
Cc1ccc2c(c1)-c1c(cnn1CC(=O)NCCc1ccc(O)cc1)CO2	-4.7	1.7	.	5.0	.	.
